Measured values published in ChEMBL document CHEMBL1142352, “Chemical resolution of +/- -calanolide A, +/- -cordatolide A and their 11-demethyl analogues” (Bioorg Med Chem Lett, 2008).
Converted amounts (≈) assume the structure as drawn.

Assays:
[1] = system: Human immunodeficiency virus 1; assay: Antiviral activity against HIV1 at 1.0 uM by luciferase assay; format: functional; conditions: for inhibition at 1 µM: Human immunodeficiency virus 1
How it was run: (§1)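 Pseudotyped HIV-1 assay: drug was serially diluted from 10 µM down to 0.1 nM and tested against 100 TCID50 of HIV ADA infecting TZM CD4+ CCR5+ cells. Infection was read on day 3 post-infection as reporter luciferase activity using a commercial kit, and results are given as percent inhibition. Controls were infected cells without drug, a pseudovirus with a non-specific envelope, and an RT inhibitor.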

Vero [2] = assay: Cytotoxicity against african green monkey Vero cells at 10 uM; format: cell-based; conditions: chlorocebus sabaeus
How it was run: (§2)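 Microtiter cytotoxicity assay run in parallel on Vero and TZM CD4+ CCR5+ cells. Serially diluted drug was applied, and viability was measured with a commercial cell viability assay. Values are reported as percent reduction in cell viability.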

[3] = system: Human immunodeficiency virus 1; assay: Antiviral activity against HIV1 at 10 uM by luciferase assay; format: functional; conditions: for inhibition at 10 µM: Human immunodeficiency virus 1; how it was run: as §1
[4] = system: Mycobacterium tuberculosis; assay: Antimicrobial activity against Mycobacterium tuberculosis; format: functional
Vero [5] = assay: Cytotoxicity against african green monkey Vero cells at 1.0 uM; format: cell-based; conditions: chlorocebus sabaeus; how it was run: as §2

SMILES	inhibition at 1 µM [1] [%]	Activity (Vero [2]) [%]	Inhibition [3] [%]	MIC [4] [µg/mL]	Activity (Vero [5]) [%]	inhibition at 10 µM [3] [%]	Inhibition [1] [%]
CCCc1cc(=O)oc2c3c(c4c(c12)OC(C)(C)C=C4)O[C@H](C)[C@@H](C)[C@@H]3O [CALANOLIDE A]	86	6	98	3.13 (≈ 8.45 µM)	1		
CCCc1cc(=O)oc2c3c(c4c(c12)OC(C)(C)C=C4)O[C@H](C)C[C@@H]3O [(+)-11-DEMETHYL CALANOLIDE A]	75	54			0	98	
CCCc1cc(=O)oc2c3c(c4c(c12)OC(C)(C)C=C4)O[C@H](C)[C@@H](C)[C@@H]3O (racemic) [CALANOLIDE A]		0			0	97	81
Cc1cc(=O)oc2c3c(c4c(c12)OC(C)(C)C=C4)O[C@H](C)C[C@@H]3O [(+)-11-DEMETHYL CORDATOLIDE A]	0	0			0	0	
Cc1cc(=O)oc2c3c(c4c(c12)OC(C)(C)C=C4)O[C@H](C)[C@@H](C)[C@@H]3O [(+)-CORDATOLIDE A]	44	0			0	85	
CCCc1cc(=O)oc2c3c(c4c(c12)OC(C)(C)C=C4)O[C@@H](C)C[C@H]3O [(-)-11-DEMETHYL CALANOLIDE A]	0	0			0	0	
Cc1cc(=O)oc2c3c(c4c(c12)OC(C)(C)C=C4)O[C@@H](C)C[C@H]3O [(-)-11-DEMETHYL CORDATOLIDE A]	0	0			0	0	
CCCc1cc(=O)oc2c3c(c4c(c12)OC(C)(C)C=C4)O[C@@H](C)[C@H](C)[C@H]3O [(-)-CALANOLIDE A]	67	0			0	97	
Cc1cc(=O)oc2c3c(c4c(c12)OC(C)(C)C=C4)O[C@@H](C)[C@H](C)[C@H]3O [(-)-CORDATOLIDE A]	0	0			0	0	
